Laboratory results reported in ChEMBL document CHEMBL1155099, “Natural products in parallel synthesis: triazole libraries of nonactic acid” (2008).
The source made the active and inactive calls.

Key:
Format in all cases: functional, organism-based
Staphylococcus aureus = test: Antibacterial activity against Staphylococcus aureus at 1 mM by almar blue dye reduction assay
In short: (§1)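 Single-point primary screen at 1 mM using Alamar Blue dye reduction as the growth read-out.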

Escherichia coli = test: Antibacterial activity against Escherichia coli at 1 mM by almar blue dye reduction assay; in short: as §1
Saccharomyces cerevisiae = test: Antifungal activity against Saccharomyces cerevisiae at 1 mM by almar blue dye reduction assay; in short: as §1
Candida albicans = test: Antifungal activity against Candida albicans at 1 mM by almar blue dye reduction assay; in short: as §1
Bacillus anthracis = test: Antibacterial activity against Bacillus anthracis at 1mM by almar blue dye reduction assay
Bacillus subtilis = test: Antibacterial activity against Bacillus subtilis at 1 mM by almar blue dye reduction assay; in short: as §1
Pseudomonas aeruginosa = test: Antibacterial activity against Pseudomonas aeruginosa at 1 mM by almar blue dye reduction assay; in short: as §1
Cryptococcus neoformans = test: Antifungal activity against Cryptococcus neoformans at 1 mM by almar blue dye reduction assay; in short: as §1
Bacillus cereus = test: Antibacterial activity against Bacillus cereus at 1 mM by almar blue dye reduction assay; in short: as §1

Measured: Activity

COc1ccc(C#Cc2cn([C@H](C)C[C@@H]3CC[C@H]([C@@H](C)C(=O)N4CCCC4)O3)nn2)cc1
inactive: all assays above

COc1ccc(OCC#Cc2cn([C@H](C)C[C@@H]3CC[C@H]([C@@H](C)C(=O)N4CCN(CC5CCCO5)CC4)O3)nn2)cc1 (some centres not stated)
inactive: all assays above

CCN(CC)C(=O)[C@H](C)C1CCC(C[C@@H](C)n2cc(C#CCOC(=O)Nc3cccc(C)c3)nn2)O1 (single isomer, unassigned)
inactive: all assays above

Cc1cccc(NC(=O)NCC#Cc2cn([C@H](C)CC3CCC([C@@H](C)C(=O)N(C)Cc4ccccc4)O3)nn2)c1 (single isomer, unassigned)
inactive: all assays above

CCOC(=O)C#Cc1cn([C@H](C)CC2CCC([C@@H](C)C(=O)N(C)Cc3ccccc3)O2)nn1 (single isomer, unassigned)
inactive: all assays above

C[C@H](C[C@@H]1CC[C@H]([C@@H](C)C(=O)N2CCCC2)O1)n1cc(C#Cc2cccc3ccccc23)nn1
inactive: all assays above

CCN(CC)C(=O)[C@H](C)[C@H]1CC[C@@H](C[C@@H](C)n2cc(C#CCN3CCN(c4ccccc4)CC3)nn2)O1
inactive: all assays above

C[C@H](C[C@@H]1CC[C@H]([C@@H](C)C(=O)N(C)Cc2ccccc2)O1)n1cc(C#Cc2ccc(-c3ccccc3)cc2)nn1
inactive: all assays above

CCCCCC#Cc1cn([C@H](C)C[C@@H]2CC[C@H]([C@@H](C)C(=O)N3CCN(CC4CCCO4)CC3)O2)nn1 (some centres not stated)
inactive: all assays above

CC(C)NC(=O)[C@H](C)C1CCC(C[C@@H](C)n2cc(C#CCOC(=O)OCc3ccccc3)nn2)O1 (single isomer, unassigned)
inactive: all assays above

COc1ccc(C#Cc2cn([C@H](C)C[C@@H]3CC[C@H]([C@@H](C)C(=O)N(C)Cc4ccccc4)O3)nn2)cc1
inactive: all assays above

C[C@H](CC1CCC([C@@H](C)C(=O)N(C)Cc2ccccc2)O1)n1cc(C#CCOC(=O)OCc2ccccc2)nn1 (single isomer, unassigned)
inactive: all assays above

CC(C)NC(=O)[C@H](C)[C@H]1CC[C@@H](C[C@@H](C)n2cc(C#CCc3ccccc3)nn2)O1
inactive: all assays above

C[C@H](C[C@@H]1CC[C@H]([C@@H](C)C(=O)N(C)Cc2ccccc2)O1)n1cc(C#CCOc2ccccc2)nn1
inactive: all assays above

CCCCN(CC#Cc1cn([C@H](C)C[C@@H]2CC[C@H]([C@@H](C)C(=O)NC(C)C)O2)nn1)CCCC
inactive: all assays above

CCCCCC#Cc1cn([C@H](C)C[C@@H]2CC[C@H]([C@@H](C)C(=O)NC(C)C)O2)nn1
inactive: all assays above

CCN(CC)C(=O)[C@H](C)[C@H]1CC[C@@H](C[C@@H](C)n2cc(C#Cc3ccccn3)nn2)O1
inactive: all assays above

C[C@H](C[C@@H]1CC[C@H]([C@@H](C)C(=O)N2CCN(CC3CCCO3)CC2)O1)n1cc(C#CCN2CCOCC2)nn1 (some centres not stated)
inactive: all assays above
